Reference: ChEMBL document CHEMBL4808207, “Macrocyclic Peptides as a Novel Class of NNMT Inhibitors: A SAR Study Aimed at Inhibitory Activity in the Cell” (ACS Med Chem Lett, 2021)
Numbered stars: 1 amine (or outer) side, 2 acyl side, 3 side chain; on linkers, the order of the positions; unused ones are H or OH. Bridge positions count the residues as written; N and C are the ends. Square brackets hold non-standard residues; d marks the D form. Peptide text beside a SMILES is read from it. Bip(4'-CONH2) = NC(=O)c1ccc(-c2ccc(C[C@H](N)C(=O)O)cc2)cc1; Pro(trans-4-Ph) = O=C(O)[C@@H]1C[C@@H](c2ccccc2)CN1; Phe(4-CONH2) = NC(=O)c1ccc(C[C@H](N)C(=O)O)cc1; Pro(4,4-F2) = O=C(O)[C@@H]1CC(F)(F)CN1; NHCH2CH2SCH2CO = O=C(CSCCN[*:1])[*:2]; NMeY = CN[C@@H](Cc1ccc(O)cc1)C(=O)O; Lys(Me2) = CN(C)CCCC[C@H](N)C(=O)O; NMeF = CN[C@@H](Cc1ccccc1)C(=O)O; tBuAla = CC(C)(C)C[C@H](N)C(=O)O; 3Pal = N[C@@H](Cc1cccnc1)C(=O)O; Tic = O=C(O)[C@@H]1Cc2ccccc2CN1; Pip = O=C(O)[C@@H]1CCCCN1

How the values were obtained:
HEK293 = assay: Cytotoxicity against human HEK293 cells overexpressing human NNMT assessed as reduction in ATP level measured after 24 hrs by CellTiter-glo luminescence assay; type: cell-based; settings: hek293, 24 h
How it was run: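 Reported value is the peptide concentration giving a 20% decline in cellular ATP in NNMT-overexpressing HEK293 cells, with peptides tested up to 100 μM.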

[1] = molecular target: T1, Nicotinamide N-methyltransferase (Mus musculus, UniProt O55239); assay: Inhibition of mouse recombinant NNMT using nicotinamide and SAM as substrate assessed as reduction in 1-methyl-nicotinamide formation incubated for 22 to 24 hrs by RapidFire Mass spectroscopy
T1 sequence (O55239 whole entry): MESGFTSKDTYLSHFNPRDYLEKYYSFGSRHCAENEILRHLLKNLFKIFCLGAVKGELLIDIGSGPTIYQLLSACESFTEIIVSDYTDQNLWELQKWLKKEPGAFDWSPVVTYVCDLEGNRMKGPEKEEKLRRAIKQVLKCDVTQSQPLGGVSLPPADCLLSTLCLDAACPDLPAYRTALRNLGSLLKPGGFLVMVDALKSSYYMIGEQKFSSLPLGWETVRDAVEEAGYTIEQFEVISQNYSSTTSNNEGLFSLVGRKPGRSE

[2] = molecular target: T1, Nicotinamide N-methyltransferase; assay: Inhibition of mouse recombinant NNMT using nicotinamide and SAM as substrate assessed as reduction in 1-methyl-nicotinamide formation incubated for 2 hrs by RapidFire Mass spectroscopy
[3] = molecular target: T2, Nicotinamide N-methyltransferase (Homo sapiens, UniProt P40261); assay: Inhibition of human recombinant NNMT using nicotinamide and SAM as substrate assessed as reduction in 1-methyl-nicotinamide formation incubated for 22 to 24 hrs by RapidFire Mass spectroscopy
T2 sequence (P40261 whole entry): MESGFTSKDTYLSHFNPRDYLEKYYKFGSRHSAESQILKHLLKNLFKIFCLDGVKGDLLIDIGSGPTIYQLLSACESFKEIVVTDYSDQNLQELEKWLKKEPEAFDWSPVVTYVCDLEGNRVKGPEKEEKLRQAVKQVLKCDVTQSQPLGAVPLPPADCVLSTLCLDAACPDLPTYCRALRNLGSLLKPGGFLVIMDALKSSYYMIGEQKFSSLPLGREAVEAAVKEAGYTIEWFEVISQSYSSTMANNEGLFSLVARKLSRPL

Row | SMILES | IC50 [1] | IC50 [2] | IC50 [3] | CC20 (HEK293)
1 | CN1C(=O)CSCCNC(=O)[C@H](Cc2ccc(-c3ccc(C(N)=O)cc3)cc2)NC(=O)[C@@H]2Cc3ccccc3CN2C(=O)[C@@H]2CC(F)(F)CN2C(=O)[C@@H]2CCCCN2C(=O)[C@H](CC(C)(C)C)NC(=O)[C@@H]2C[C@@H](c3ccccc3)CN2C(=O)[C@@H]1Cc1ccccc1 (cyclo([NMeF][Pro(trans-4-Ph)][tBuAla][Pip][Pro(4,4-F2)][Tic][Bip(4'-CONH2)][NHCH2CH2SCH2CO])) |  |  |  | > 100 µM
2 | CC[C@H](C)[C@@H]1NC(=O)[C@H](CC(C)C)NC(=O)[C@@H]2CCCN2C(=O)[C@H](Cc2ccccc2)NC(=O)CSC[C@@H](C(=O)NCC(N)=O)NC(=O)CNC(=O)[C@H](CCCCN)NC(=O)[C@H](CCCNC(=N)N)NC(=O)[C@@H]2CCCN2C(=O)[C@H](Cc2ccccc2)NC1=O ({CH2CO}-FPLIFPRKGCG-NH2; thioether N-10) |  | 0.243 µM |  | 
3 | CC(C)C[C@@H]1NC(=O)[C@@H]2CCCN2C(=O)[C@H](Cc2ccccc2)NC(=O)CSC[C@@H](C(N)=O)NC(=O)[C@H](Cc2ccc(-c3ccc(C(N)=O)cc3)cc2)NC(=O)[C@@H]2Cc3ccccc3CN2C(=O)[C@@H]2CCCN2C(=O)[C@H](CCCCN)NC1=O ({CH2CO}-FPLKP[Tic][Bip(4'-CONH2)]C-NH2; thioether N-8) |  |  |  | > 100 µM
4 | CC[C@H](C)[C@@H]1NC(=O)[C@H](CC(C)C)NC(=O)[C@@H]2CCCN2C(=O)[C@H](Cc2ccccc2)NC(=O)CSC[C@@H](C(N)=O)NC(=O)CNC(=O)[C@H](CCCCN)NC(=O)[C@H](CCCNC(=N)N)NC(=O)[C@@H]2CCCN2C(=O)[C@H](Cc2ccccc2)NC1=O ({CH2CO}-FPLIFPRKGC-NH2; thioether N-10) |  | > 30 µM |  | 

Continued, in another order:

Row | IC50 [1] | IC50 [2] | IC50 [3] | SMILES | CC20 (HEK293)
5 | 0.00062 µM |  |  | CN(C)CCCC[C@@H]1NC(=O)[C@H](CC(C)(C)C)NC(=O)[C@@H]2C[C@@H](c3ccccc3)CN2C(=O)[C@H](Cc2ccccc2)N(C)C(=O)CSCCNC(=O)[C@H](Cc2ccc(-c3ccc(C(N)=O)cc3)cc2)NC(=O)[C@@H]2Cc3ccccc3CN2C(=O)[C@@H]2CC(F)(F)CN2C1=O (cyclo([Lys(Me2)][Pro(4,4-F2)][Tic][Bip(4'-CONH2)][NHCH2CH2SCH2CO][NMeF][Pro(trans-4-Ph)][tBuAla])) | > 100 µM
6 | > 100 µM |  | > 100 µM | CN1C(=O)CSC[C@@H](C(N)=O)NC(=O)[C@H](Cc2ccc(C(N)=O)cc2)NC(=O)[C@@H]2Cc3ccccc3CN2C(=O)[C@@H]2CCCN2C(=O)[C@H](Cc2c[nH]cn2)NC(=O)[C@H](Cc2ccc(O)cc2)NC(=O)[C@@H]2CCCN2C(=O)[C@@H]1Cc1ccccc1 ({CH2CO}-[NMeF]PYHP[Tic][Phe(4-CONH2)]C-NH2; thioether N-8) | 
7 | > 30 µM |  | > 30 µM | CN1C(=O)[C@@H]2CCCN2C(=O)[C@H](Cc2ccccc2)NC(=O)CSC[C@@H](C(N)=O)NC(=O)[C@H](Cc2ccc(C(N)=O)cc2)NC(=O)[C@@H]2Cc3ccccc3CN2C(=O)[C@@H]2CCCN2C(=O)[C@H](CCCNC(=N)N)NC(=O)[C@@H]1Cc1ccc(O)cc1 ({CH2CO}-FP[NMeY]RP[Tic][Phe(4-CONH2)]C-NH2; thioether N-8) | 
8 | 0.025 µM |  |  | N=C(N)NCCC[C@@H]1NC(=O)[C@H](Cc2ccc(O)cc2)NC(=O)[C@@H]2CCCN2C(=O)[C@H](Cc2ccccc2)NC(=O)CSC[C@@H](C(N)=O)NC(=O)[C@H](Cc2ccc(C(N)=O)cc2)NC(=O)[C@@H]2Cc3ccccc3CN2C(=O)[C@@H]2CCCN2C1=O ({CH2CO}-FPYRP[Tic][Phe(4-CONH2)]C-NH2; thioether N-8) | > 100 µM
9 | > 100 µM |  | > 100 µM | CN1C(=O)CSC[C@@H](C(N)=O)NC(=O)[C@H](Cc2ccc(C(N)=O)cc2)NC(=O)[C@@H]2Cc3ccccc3CN2C(=O)[C@@H]2CCCN2C(=O)[C@H](Cc2cccnc2)NC(=O)[C@H](Cc2ccc(O)cc2)NC(=O)[C@@H]2CCCN2C(=O)[C@@H]1Cc1ccccc1 ({CH2CO}-[NMeF]PY[3Pal]P[Tic][Phe(4-CONH2)]C-NH2; thioether N-8) | 
